Assay results published in article PMC3794531 (Biomolecules & Therapeutics, 2012).

How the values were obtained:
[1] = system: colon cancer-induced mice; experiment: In vivo survival test in colon cancer-induced mice; details: intravenous, n=4
Summary of the method: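 Mice were anesthetized and the cecum exteriorized by laparotomy. CT26 cells (1×10^6 in 50 μl) were injected into the cecal wall, then the gut was returned and the incision closed (surgical orthotopic implantation). Test compounds were given intravenously, and survival was followed over the experimental period.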

[2] = sodium phosphate (pH 7), 120 min; ref Tallman et al., 2005; cited from earlier work
[3] = Proportion of total lactone form in PBS, MCF7 cell lysates and rat plasma; type: in vitro ADME; details: 37℃
Summary of the method: (§1)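 Test compound (5 μM) was incubated at 37℃ in PBS, rat plasma, or MCF7 lysate. Lysate was prepared by adding PMSF, sonicating 10 sec, and centrifuging at 4℃ and 13,200 rpm for 15 min. Samples taken over time up to 120 min were quenched in ice-cold acetonitrile and centrifuged. Supernatant was diluted in 10 mM K2HPO4 pH 7.4 and run on C18 HPLC (K2HPO4:acetonitrile 62:38, 1 ml/min) with fluorescence detection (ex 380/em 540 nm). Data are mean ± SD.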

MCF7 cells = experiment: MTT cytotoxicity test in MCF7 cells; type: cell-based; details: Homo sapiens, MCF7, 72 h
Summary of the method: (§2)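 Cells were grown in DMEM with 10% FBS, 100 unit/ml penicillin and 0.1 mg/ml streptomycin at 37℃ and 5% CO2, and split near 80% confluency. They were seeded at 1×10^5 cells/well and cultured 24 h to ~80% confluency, then exposed to test compound for 72 h. MTT (0.5 mg/ml in serum-free medium) was added for 2 h, and absorbance was read at 540 nm. Data are mean ± SD.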

HT29 = experiment: MTT cytotoxicity test in HT29 cells; type: cell-based; details: Homo sapiens, HT-29, 72 h
Summary of the method: as §2

CT26 = experiment: MTT cytotoxicity test in CT26 cells; type: cell-based
Summary of the method: as §2

[4] = Stability test in PBS, MCF7 cell lysates and rat plasma; type: in vitro ADME; details: 5 μM, 37℃
Summary of the method: as §1

[5] = ref Kawato et al., 1991; cited from earlier work

Compound	survival time [1]	percentage of SN-38 lactone remaining [2]	proportion of the lactone form at 120 min ([3]; MCF7 lysates)	proportion of the lactone form at 120 min ([3]; PBS)	proportion of the lactone form at 120 min ([3]; all 3 conditions (PBS, MCF7 lysates, plasma))	initial proportion of the lactone form ([3]; early time points, all 3 conditions (PBS, MCF7 lysates, plasma), 5 μM)	proportion of the lactone form at 120 min ([3]; rat plasma)	EC50 (MCF7 cells)	EC50 (HT29)	survived longer than the irinotecan-administered group [1]	potency compared with irinotecan (CT26; MTT assay, CT26 and HT29 (Fig. 2))	EC50 (CT26; Mus musculus, CT26, 72 h)	stability in MCF7 lysates ([4]; MCF7 lysates, up to 120 min)	compound remaining after 120 min ([4]; PBS)	compound remaining after 120 min ([4]; rat plasma)	potency relative to irinotecan in terms of in vitro cytotoxicity [5]
CCc1c2c(nc3ccc(OC(=O)N4CCC(N5CCCCC5)CC4)cc13)-c1cc3c(c(=O)n1C2)COC(=O)[C@]3(O)CC [irinotecan]	< 28 days	–	–	–	–	–	–	–	–	–	–	–	–	–	–	–
CCc1c2c(nc3ccc(O)cc13)-c1cc3c(c(=O)n1C2)COC(=O)[C@]3(O)CC [SN-38, 7-ethyl-10-hydroxy-camptothecin]	–	around 40%	around 40%	around 40%	30-40%	80-90%	~ 30%	0.248 µM	1.32 µM	at least 2 weeks	much more potent than the parent compound irinotecan	17.3 µM	rather unstable	~80%	about 60%	100 fold
